Measured values published in paper PMC4824049 (Bioorganic & medicinal chemistry, 2015).
“Also recorded” adds a separate entry of the source.

How the values were obtained:
[1] = system: MDA-MB-231 breast cancer cells; assay: MDA-MB-231 cell migration assay; format: cell-based, human; settings: 25 μM
Summary of the method: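 MDA-MB-231 cells (DMEM, 10% FBS, gentamycin) were trypsinised at 80% confluence and counted. Each insert (8 µm pores, no Matrigel) received 50,000 cells in DMEM with 2% DMSO and test compound at 25 or 10 µM; the lower chamber held DMEM with 10% FBS as chemoattractant. E-64 served as positive control. After 24 h at 37 °C and 5% CO2, migrated cells were methanol-fixed and Diff-stained. Values were normalised to 2% DMSO vehicle, in triplicate.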

cathepsin L [2] = biological target: T1, cathepsin L (Homo sapiens, UniProt P07711); assay: Cathepsin L reaction progress curves / reversibility; format: biochemical; settings: separate experiments, Supplementary data
T1 sequence (P07711 114-288 limits assumed): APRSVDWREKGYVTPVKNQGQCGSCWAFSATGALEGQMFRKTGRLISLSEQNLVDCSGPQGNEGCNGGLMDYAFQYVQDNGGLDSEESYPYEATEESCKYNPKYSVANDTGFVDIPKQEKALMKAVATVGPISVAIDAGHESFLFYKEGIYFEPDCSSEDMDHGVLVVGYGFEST
T1 sequence (P07711 292-333 limits assumed): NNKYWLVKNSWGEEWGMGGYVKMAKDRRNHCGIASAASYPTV
Summary of the method: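 No pre-incubation. Test compound at final 10, 5, 1, 0.5, 0.1, 0.01 and 0.005 µM was mixed with Z-FR-AMC (final 10 µM), and the reaction was started by adding cathepsin L in assay buffer. AMC fluorescence (ex 355/em 460 nm) was read every 30 s for 50 min.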

HUVECs = assay: Cytotoxicity assay; format: cell-based, human; settings: normal primary cells
Summary of the method: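 Pooled-donor HUVECs were grown on collagen-1-coated flasks in M200 with gentamycin, amphotericin B and low-serum growth supplement at 37 °C and 5% CO2, used at passage 5 or lower. Cells were seeded at 9,000/well for 24 h, then given ten-fold serial dilutions of test compound for 48 h. Plates were TCA-fixed and stained with 0.4% SRB for 30 min. Absorbance was read at 540 nm, normalised to 630 nm. GI50 came from at least two replicates, averaged over at least three experiments.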

C3H mammary carcinoma = assay: Growth inhibition of C3H mammary carcinoma in CDF1 mice; format: in vivo; settings: 20 mg/kg i.p., 5 daily treatments
Human liver Cathepsin B = Human liver Cathepsin B (Homo sapiens, UniProt P07858); assay: Cathepsin B inhibition assay; format: biochemical
Summary of the method: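 Human liver cathepsin B was pre-incubated with the test compound for 5 min at 37 °C, then Z-RR-AMC was added. Fluorescence (ex 355/em 460 nm) was read over 5 min at 37 °C. IC50 was fitted from triplicate experiments.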

human liver cathepsin L = human liver cathepsin L (Homo sapiens, UniProt P07711); assay: Cathepsin L inhibition assay; format: biochemical; settings: tested up to 10,000 nM
Sequence of human liver cathepsin L (P07711 114-288 limits assumed): as the sequence (P07711 114-288 limits assumed) above
Sequence of human liver cathepsin L (P07711 292-333 limits assumed): as the sequence (P07711 292-333 limits assumed) above

[3] = E/Z isomerization in solution followed by 1H NMR; format: physicochemical; settings: acetone, one week; isolated as Z isomer
cathepsin L [4] = biological target: T1, cathepsin L; settings: cited from earlier work

With `NC(=S)N/N=C(\c1ccccc1)c1cccc(C(=O)c2ccccc2)c1` [Compound 1, 3-Benzoylbenzophenone thiosemicarbazone] the “increase in inhibition of migration compared with positive control E-64” value [1] was “greater than 2 fold”, the “reversibility of cathepsin L inhibition” value (cathepsin L [2]) was “slowly reversible” and the “cytotoxicity toward HUVECs (in words)” value (HUVECs) was “low cytotoxicity; also recorded: very low cytotoxicity”. For the same compound, the “tumor growth delay (in words)” value (C3H mammary carcinoma; C3H mammary carcinoma in CDF1 mice) was “showed efficacy in tumor growth delay; also recorded: modest, statistically relevant efficacy in tumor growth delay; also recorded: delayed growth in vivo” and the “tolerability in mouse model” value (C3H mammary carcinoma; CDF1 mice bearing C3H mammary carcinoma) was “well-tolerated”.

For `NC(=S)N/N=C(\c1ccc(F)cc1)c1cccc(C(=O)c2ccc(F)cc2)c1` [Compound 8, 1,3-Bis(4-fluorobenzoyl)benzene thiosemicarbazone], the “cytotoxicity toward HUVECs (in words)” value (HUVECs) was “low cytotoxicity; also recorded: very low cytotoxicity”.

For `NC(=S)N/N=C(\c1ccc(Br)cc1)c1cccc(/C(=N/NC(N)=S)c2ccc(Br)cc2)c1` [Compound 10, 1,3-Bis(4-bromobenzoyl)benzene bis-thiosemicarbazone], the “activity against cathepsin B (in words)” value (Human liver Cathepsin B) was “inactive” and the “activity against cathepsin L (in words)” value (human liver cathepsin L) was “no activity”.

In the case of `CC(C)Oc1ccc(C(=O)c2cccc(/C(=N/NC(N)=S)c3ccc(OC(C)C)cc3)c2)cc1` [Compound 14, 1,3-Bis(4-isopropoxybenzoyl)benzene thiosemicarbazone], the “activity against cathepsin L (in words)” value (human liver cathepsin L) is reported as “inactive”.

In the case of `NC(=S)N/N=C(\c1cccc(O)c1)c1cc(Br)cc(C(=O)c2cccc(O)c2)c1` [Compound 31, 1,3-Bis(3-hydroxybenzoyl)-5-bromobenzene thiosemicarbazone], the “cytotoxicity toward HUVECs (in words)” value (HUVECs) is reported as “very low cytotoxicity”.

For `NC(=S)N/N=C(\c1cc(Br)cc(C(=O)c2ccccc2F)c1)c1ccccc1F` [Compound 32, 1,3-Bis(2-fluorobenzoyl)-5-bromobenzene thiosemicarbazone], the “reversibility of cathepsin L inhibition” value (cathepsin L [2]) was “slowly reversible”, the “cytotoxicity toward HUVECs (in words)” value (HUVECs) was “low cytotoxicity; also recorded: very low cytotoxicity” and the “isomerization on standing in solution” value [3] was “did not isomerize”.

For `NC(=S)NN=C(c1cccc(O)c1)c1cccc(Br)c1` [X, (3-bromo-3′-hydroxybenzophenone) thiosemicarbazone], the “kinetic analysis of cathepsin L inhibition” value (cathepsin L [4]) is given as “time-dependent and slowly reversible”.
